# Assay results reported in ChEMBL document CHEMBL5532695, “4-Trifluoromethyl bithiazoles as broad-spectrum antimicrobial agents for virus-related bacterial infections or co-infections” (RSC Med Chem, 2024).
# Calls of active or inactive are those of the source. No cut-off for these calls is given here.
# What was measured:
# rhinovirus A16 [1] = test: Antiviral activity against 7 times rupintrivir passaged resistance model of Human rhinovirus 16 infected in human HeLa cells assessed as inhibition of viral replication; type: functional, organism-based; settings: Rhinovirus A
# How it was run: (§1)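 HeLa cells infected with RVA16 and serially passaged under compound, supernatants harvested at extensive CPE (3–6 dpi), clarified and titrated on HeLa; each passage used prior virus at MOI 0.01, drug concentration doubled when possible; after 7 passages RNA sequenced. Antiviral read-out: HeLa at 33 °C, 48 h, VP3 immunostaining with HRP secondary; EC50 from variable-slope sigmoidal fit.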
# rhinovirus A16 [2] = test: Antiviral activity against 7 times N-(4'-(Trifluoromethyl)-2-((3-(trifluoromethyl)phenyl)amino)-[4,5'-bithiazol]-2'-yl)benzamide passaged resistance model of Human rhinovirus 16 infected in human HeLa cells assessed as inhibition of viral replication; type: functional, organism-based; settings: Rhinovirus A; how it was run: as §1
# rhinovirus A16 [3] = test: microbe, parasite or virus in culture; settings: Rhinovirus A, HeLa, 48 h
# [4] = target: Phosphatidylinositol 4-kinase beta (Homo sapiens, UniProt Q9UBF8); test: Inhibition of recombinant full length his tagged PI4KB (unknown origin) incubated for 10 mins in presence of ATP by ADP-glo kinase assay
# Chain of Phosphatidylinositol 4-kinase beta (Q9UBF8 whole entry): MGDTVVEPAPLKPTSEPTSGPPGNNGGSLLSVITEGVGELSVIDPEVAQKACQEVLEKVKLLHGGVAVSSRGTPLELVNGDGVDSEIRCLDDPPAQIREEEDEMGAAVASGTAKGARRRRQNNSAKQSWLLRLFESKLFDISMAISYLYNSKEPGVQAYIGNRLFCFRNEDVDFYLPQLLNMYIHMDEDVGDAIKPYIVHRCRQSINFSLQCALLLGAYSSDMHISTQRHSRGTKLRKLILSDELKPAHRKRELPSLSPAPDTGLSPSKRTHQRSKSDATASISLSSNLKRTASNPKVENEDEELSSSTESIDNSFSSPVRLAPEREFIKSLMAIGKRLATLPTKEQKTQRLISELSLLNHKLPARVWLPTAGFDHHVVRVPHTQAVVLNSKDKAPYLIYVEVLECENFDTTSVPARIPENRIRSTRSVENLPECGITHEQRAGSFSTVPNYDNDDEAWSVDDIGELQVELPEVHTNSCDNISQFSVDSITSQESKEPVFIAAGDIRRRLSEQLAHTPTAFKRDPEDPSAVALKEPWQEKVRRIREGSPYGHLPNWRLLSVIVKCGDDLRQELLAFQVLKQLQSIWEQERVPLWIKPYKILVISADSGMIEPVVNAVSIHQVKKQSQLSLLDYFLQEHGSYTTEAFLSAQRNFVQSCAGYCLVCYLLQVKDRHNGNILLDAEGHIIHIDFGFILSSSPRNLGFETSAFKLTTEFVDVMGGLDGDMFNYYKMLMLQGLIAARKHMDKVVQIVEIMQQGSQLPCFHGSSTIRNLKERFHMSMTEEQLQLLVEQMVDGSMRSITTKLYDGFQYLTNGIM
# [5] = Cytotoxicity against human HeLa cells assessed as reduction in cell viability by MTT assay; type: toxicity, cell-based
# How it was run: (§2)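 MTT viability on HeLa or VeroE6 cells, run in parallel with the antiviral assays. CC50 from variable-slope sigmoidal dose–response regression.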
# [6] = Cytotoxicity against african green monkey Vero E6 cells assessed as reduction in cell viability by MTT assay; type: toxicity, cell-based; settings: chlorocebus sabaeus, Vero E6 cells (Vero C1008); how it was run: as §2
# Bacillus subtilis [7] = test: Antibacterial activity against Bacillus subtilis ATCC 6633 assessed as reduction in microbial growth measured after 18 hrs by CLSI based broth microdilution method; type: functional
# How it was run: (§3)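 MIC by CLSI broth microdilution in Mueller–Hinton medium, triplicate. Inoculum 5 × 10^4 CFU per well. Compounds taken up in DMSO (50 mg mL−1 stock) and diluted in medium. Read after 18 h at 35 ± 2 °C.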
# Enterococcus faecalis [8] = test: Antibacterial activity against Enterococcus faecalis ATCC 29212 assessed as reduction in microbial growth measured after 18 hrs by CLSI based broth microdilution method; type: functional; how it was run: as §3
# Streptococcus pyogenes [9] = test: Antibacterial activity against Streptococcus pyogenes ATCC 12344 assessed as reduction in microbial growth measured after 18 hrs by CLSI based broth microdilution method; type: functional; how it was run: as §3
# Staphylococcus aureus [10] = test: Antibacterial activity against Staphylococcus aureus ATCC 25923 assessed as reduction in microbial growth measured after 18 hrs by CLSI based broth microdilution method; type: functional; how it was run: as §3
# Escherichia coli [11] = test: Synergistic antibacterial activity against Escherichia coli CCUGT incubated for 18 to 24 hrs in presence of colistin by broth microdilution method; type: functional; settings: time 18-24 hrs
# Klebsiella pneumoniae = test: Synergistic antibacterial activity against Klebsiella pneumoniae ATCC 13833 incubated for 18 to 24 hrs in presence of colistin by broth microdilution method; type: functional; settings: time 18-24 hrs
# Acinetobacter baumannii [12] = test: Synergistic antibacterial activity against Acinetobacter baumannii ATCC 17978 incubated for 18 to 24 hrs in presence of colistin by broth microdilution method; type: functional; settings: time 18-24 hrs
# Pseudomonas aeruginosa [13] = test: Synergistic antibacterial activity against Pseudomonas aeruginosa ATCC 27853 incubated for 18 to 24 hrs in presence of colistin by broth microdilution method; type: functional; settings: time 18-24 hrs
# Escherichia coli [14] = test: Synergistic antibacterial activity against colistin resistant mcr-positive Escherichia coli SI-63 incubated for 18 to 24 hrs in presence of colistin by broth microdilution method; type: functional; settings: time 18-24 hrs
# How it was run: (§4)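 Minimum antibacterial concentration (MAC) by broth microdilution in Mueller–Hinton medium with a fixed subinhibitory colistin concentration of 2 μg mL−1 against colistin-resistant Gram-negative clinical isolates; inoculum 5 × 10^4 CFU per well, 35 ± 2 °C; triplicate.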
# Acinetobacter baumannii [15] = test: Synergistic antibacterial activity against colistin/carbapenem resistant MDR Acinetobacter baumannii N50 incubated for 18 to 24 hrs in presence of colistin by broth microdilution method; type: functional; settings: time 18-24 hrs; how it was run: as §4
# Pseudomonas aeruginosa [16] = test: Synergistic antibacterial activity against colistin resistant MDR Pseudomonas aeruginosa SI-270 incubated for 18 to 24 hrs in presence of colistin by broth microdilution method; type: functional; settings: time 18-24 hrs; how it was run: as §4
# rhinovirus A16 [17] = test: Antiviral activity against hRVA16 infected in human HeLa cells assessed as effect on RNA intracellular level at 5 uM pretreated for 1 hrs before infection and measured after 1 to 6 hrs post infection by time of addition assay; type: functional, organism-based; settings: time 2-7 hrs
# How it was run: (§5)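 Time of addition: HeLa cells infected with RVA16 at MOI 0.1. Compound at 5 μM added 1 h before, during, or 1, 2, 4 or 6 h after infection. At 24 h, cells lysed and intracellular viral RNA measured by RV-specific qPCR; supernatant titrated on HeLa cells.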
# rhinovirus A16 [18] = test: Antiviral activity against hRVA16 infected in human HeLa cells assessed as effect on release of infectious virus at 5 uM measured after 24 hrs post infection by time of addition assay; type: functional, organism-based; how it was run: as §5
# enterovirus D68 = test: microbe, parasite or virus in culture; settings: Enterovirus D, HeLa, 48 h
# Zika virus = test: microbe, parasite or virus in culture; settings: Vero C1008, 72 h
# Bacillus subtilis [19] = test: Bactericidal activity against Bacillus subtilis ATCC 6633 assessed as reduction in microbial growth measured after 18 hrs by CLSI based broth microdilution method; type: functional
# How it was run: (§6)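 MBC by CLSI broth microdilution in Mueller–Hinton medium, triplicate. Inoculum 5 × 10^4 CFU per well. Read after 18 h at 35 ± 2 °C.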
# Enterococcus faecalis [20] = test: Bactericidal activity against Enterococcus faecalis ATCC 29212 assessed as reduction in microbial growth measured after 18 hrs by CLSI based broth microdilution method; type: functional; how it was run: as §6
# Streptococcus pyogenes [21] = test: Bactericidal activity against Streptococcus pyogenes ATCC 12344 assessed as reduction in microbial growth measured after 18 hrs by CLSI based broth microdilution method; type: functional; how it was run: as §6
# Staphylococcus aureus [22] = test: Bactericidal activity against Staphylococcus aureus ATCC 25923 assessed as reduction in microbial growth measured after 18 hrs by CLSI based broth microdilution method; type: functional; how it was run: as §6
# Staphylococcus aureus [23] = test: Antibacterial activity against methicillin-resistant Staphylococcus aureus ATCC 43300 assessed as reduction in microbial growth measured after 18 hrs by CLSI based broth microdilution method; type: functional
# How it was run: (§7)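 Gram-positive clinical isolates; compounds dissolved in DMSO (50 mg mL−1 stock) and diluted in medium; MIC by CLSI broth microdilution in Mueller–Hinton medium, inoculum 5 × 10^4 CFU per well, read after 18 h at 35 ± 2 °C; triplicate.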
# Staphylococcus aureus [24] = test: Bactericidal activity against methicillin-resistant Staphylococcus aureus ATCC 43300 assessed as reduction in microbial growth measured after 18 hrs by CLSI based broth microdilution method; type: functional
# Staphylococcus warneri [25] = test: Antibacterial activity against oxacillin-resistant Staphylococcus warneri SI-5/2011 assessed as reduction in microbial growth measured after 18 hrs by CLSI based broth microdilution method; type: functional; how it was run: as §7
# Staphylococcus warneri [26] = test: Bactericidal activity against oxacillin-resistant Staphylococcus warneri SI-5/2011 assessed as reduction in microbial growth measured after 18 hrs by CLSI based broth microdilution method; type: functional
# [27] = test system: Staphylococcus haemolyticus; test: Antibacterial activity against oxacillin-resistant Staphylococcus haemolyticus SI-6/2011 assessed as reduction in microbial growth measured after 18 hrs by CLSI based broth microdilution method; type: functional; how it was run: as §7
# [28] = test system: Staphylococcus epidermidis; test: Antibacterial activity against linezolid-resistant Staphylococcus epidermidis SI-1266 assessed as reduction in microbial growth measured after 18 hrs by CLSI based broth microdilution method; type: functional; how it was run: as §7
# [29] = test system: Staphylococcus epidermidis; test: Bactericidal activity against linezolid-resistant Staphylococcus epidermidis SI-1266 assessed as reduction in microbial growth measured after 18 hrs by CLSI based broth microdilution method; type: functional
# Enterococcus faecium [30] = test: Antibacterial activity against Vancomycin/teicoplanin resistant Enterococcus faecium SI-759 assessed as reduction in microbial growth measured after 18 hrs by CLSI based broth microdilution method; type: functional; how it was run: as §7
# Enterococcus faecium [31] = test: Bactericidal activity against Vancomycin/teicoplanin resistant Enterococcus faecium SI-759 assessed as reduction in microbial growth measured after 18 hrs by CLSI based broth microdilution method; type: functional
# Enterococcus faecium [32] = test: Antibacterial activity against Vancomycin resistant Enterococcus faecium SI-1831 assessed as reduction in microbial growth measured after 18 hrs by CLSI based broth microdilution method; type: functional; how it was run: as §7
# Enterococcus faecium [33] = test: Bactericidal activity against Vancomycin resistant Enterococcus faecium SI-1831 assessed as reduction in microbial growth measured after 18 hrs by CLSI based broth microdilution method; type: functional
# Enterococcus faecium [34] = test: Antibacterial activity against Vancomycin resistant Enterococcus faecium SI-3856B assessed as reduction in microbial growth measured after 18 hrs by CLSI based broth microdilution method; type: functional; how it was run: as §7
# Enterococcus faecium [35] = test: Bactericidal activity against Vancomycin resistant Enterococcus faecium SI-3856B assessed as reduction in microbial growth measured after 18 hrs by CLSI based broth microdilution method; type: functional
Compound,EC50 (rhinovirus A16 [1]) [nM],EC50 (rhinovirus A16 [2]) [nM],CC50 [5] [µM],CC50 [6] [µM],MIC (Bacillus subtilis [7]) [µg/mL],MIC (Enterococcus faecalis [8]) [µg/mL],MIC (Streptococcus pyogenes [9]) [µg/mL],MIC (Staphylococcus aureus [10]) [µg/mL],MAC (Escherichia coli [11]) [µg/mL],MAC (Klebsiella pneumoniae) [µg/mL],MAC (Acinetobacter baumannii [12]) [µg/mL],MAC (Pseudomonas aeruginosa [13]) [µg/mL],MAC (Escherichia coli [14]) [µg/mL],MAC (Acinetobacter baumannii [15]) [µg/mL],MAC (Pseudomonas aeruginosa [16]) [µg/mL],IC50 (rhinovirus A16 [3]) [nM],IC50 (enterovirus D68) [µM],IC50 (Zika virus) [µM],other results
CCOC(=O)/C=C/[C@H](C[C@@H]1CCNC1=O)NC(=O)[C@@H](CC(=O)[C@@H](NC(=O)c1cc(C)on1)C(C)C)Cc1ccc(F)cc1 [RUPINTRIVIR],14,5,,,,,,,,,,,,,,,,,EC50 (rhinovirus A16 [3]): 2 nM
O=C(Nc1nc(C(F)(F)F)c(-c2csc(Nc3cccc(C(F)(F)F)c3)n2)s1)c1ccccc1,1040,4320,> 50,35.9,> 32,> 32,> 32,> 32,2,64,8,>64,1,0.06,16,490,1.11,4.62,IC50 [4]: Not Active; Activity (rhinovirus A16 [17]): Active; Activity (rhinovirus A16 [18]): Active
CC(C)(C)C(=O)Nc1nc(C(F)(F)F)c(-c2csc(Nc3cccc(C(F)(F)F)c3)n2)s1,,,46,> 50,4,8,4,8,4,4,4,>64,0.5,0.03,2,1820,8.37,11.5,IC50 ([4]; read-out: IC50): > 50 µM; MBC (Bacillus subtilis [19]): 8 µg/mL; MBC (Enterococcus faecalis [20]): > 32 µg/mL; MBC (Streptococcus pyogenes [21]): 4 µg/mL; MBC (Staphylococcus aureus [22]): 32 µg/mL; MIC (Staphylococcus aureus [23]): 4 µg/mL; MBC (Staphylococcus aureus [24]): 32 µg/mL; MIC (Staphylococcus warneri [25]): 4 µg/mL; MBC (Staphylococcus warneri [26]): 64 µg/mL; MIC [27]: > 64 µg/mL; MIC [28]: 16 µg/mL; MBC [29]: > 64 µg/mL; MIC (Enterococcus faecium [30]): 2 µg/mL; MBC (Enterococcus faecium [31]): 4 µg/mL; MIC (Enterococcus faecium [32]): 2 µg/mL; MBC (Enterococcus faecium [33]): > 64 µg/mL; MIC (Enterococcus faecium [34]): 4 µg/mL; MBC (Enterococcus faecium [35]): > 64 µg/mL
